One data set addresses Histone deacetylase 2 (Homo sapiens, UniProt Q92769). Put plainly: Inhibition of HDAC2 (unknown origin). An outline of the steps:
(§1)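 Each deacetylase was run in a Fluor de Lys (FDL) fluorogenic deacetylation assay as a selectivity screen, with compound tested at concentrations up to 200 μM. IC50 was estimated from the dose-response.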

The next data set concerns BXPC-3. Put plainly: Upregulation of GLUT1 expression in human BxPC3 cells measured after 72 hrs by Western blot analysis. It is filed as functional, cell-based. An outline of the steps:
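BxPC-3 cells were exposed to 1.25, 2.5, 5 and 10 μM compound for 72 h. GLUT1 protein was then detected by western blot, with α-tubulin as loading control.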

For data set [1], the target named is T1, NAD-dependent protein deacylase sirtuin-6 (Homo sapiens, UniProt Q8N6T7). Put plainly: Binding affinity to SIRT6 (unknown origin) by isothermal titration calorimetry.
T1 sequence (Q8N6T7 whole entry): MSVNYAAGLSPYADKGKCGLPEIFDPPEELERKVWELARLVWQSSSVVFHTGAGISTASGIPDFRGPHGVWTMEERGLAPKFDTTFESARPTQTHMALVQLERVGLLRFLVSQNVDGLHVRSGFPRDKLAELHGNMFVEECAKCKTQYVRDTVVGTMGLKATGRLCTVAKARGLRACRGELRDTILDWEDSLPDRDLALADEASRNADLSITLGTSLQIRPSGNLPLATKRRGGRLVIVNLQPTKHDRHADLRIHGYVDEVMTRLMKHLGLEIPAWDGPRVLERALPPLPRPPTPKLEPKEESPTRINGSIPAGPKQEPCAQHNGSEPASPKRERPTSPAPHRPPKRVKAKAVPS
Data set [2] addresses T2, Protein deacetylase HDAC6 (Homo sapiens, UniProt Q9UBN7).
T2 sequence (Q9UBN7 whole entry): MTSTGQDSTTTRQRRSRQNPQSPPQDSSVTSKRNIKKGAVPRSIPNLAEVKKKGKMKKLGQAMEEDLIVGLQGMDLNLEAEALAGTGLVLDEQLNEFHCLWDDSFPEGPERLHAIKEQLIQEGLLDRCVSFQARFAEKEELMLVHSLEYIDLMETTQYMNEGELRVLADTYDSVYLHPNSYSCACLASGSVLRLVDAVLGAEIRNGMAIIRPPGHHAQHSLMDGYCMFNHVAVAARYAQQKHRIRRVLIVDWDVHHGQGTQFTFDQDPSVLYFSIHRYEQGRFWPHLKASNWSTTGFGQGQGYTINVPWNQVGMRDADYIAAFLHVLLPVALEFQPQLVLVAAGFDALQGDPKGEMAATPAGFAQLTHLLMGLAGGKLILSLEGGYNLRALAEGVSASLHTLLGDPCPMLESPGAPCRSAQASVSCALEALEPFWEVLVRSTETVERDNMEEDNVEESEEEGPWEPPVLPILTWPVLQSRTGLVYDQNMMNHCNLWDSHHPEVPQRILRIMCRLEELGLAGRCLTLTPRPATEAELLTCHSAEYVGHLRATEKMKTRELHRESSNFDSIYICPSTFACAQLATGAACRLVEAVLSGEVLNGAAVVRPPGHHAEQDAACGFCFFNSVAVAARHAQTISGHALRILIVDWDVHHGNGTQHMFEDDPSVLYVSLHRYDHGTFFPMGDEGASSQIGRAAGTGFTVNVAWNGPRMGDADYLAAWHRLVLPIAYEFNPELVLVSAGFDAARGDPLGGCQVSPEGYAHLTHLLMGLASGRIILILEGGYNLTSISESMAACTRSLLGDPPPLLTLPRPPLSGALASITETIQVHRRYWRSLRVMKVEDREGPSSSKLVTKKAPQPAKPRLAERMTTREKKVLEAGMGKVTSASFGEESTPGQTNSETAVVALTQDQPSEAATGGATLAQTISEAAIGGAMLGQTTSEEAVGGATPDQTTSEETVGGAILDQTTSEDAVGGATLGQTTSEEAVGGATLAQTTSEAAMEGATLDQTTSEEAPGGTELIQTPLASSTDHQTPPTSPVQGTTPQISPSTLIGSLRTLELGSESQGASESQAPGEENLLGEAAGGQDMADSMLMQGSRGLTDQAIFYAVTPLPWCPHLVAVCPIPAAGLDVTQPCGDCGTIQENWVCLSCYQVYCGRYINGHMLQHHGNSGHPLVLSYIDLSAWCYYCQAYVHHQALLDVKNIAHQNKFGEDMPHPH
Put plainly: Inhibition of HDAC6 (unknown origin). The method in brief: as §1

A short description of data set [3]: Toxicity in mouse assessed as change in blood glucose level. The method in brief: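 Normal (non-diabetic) mice were dosed, and blood glucose and body weight were tracked over the study.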
The target of a further data set is Histone deacetylase 4 (Homo sapiens, UniProt P56524). Put plainly: Inhibition of HDAC4 (unknown origin). An outline of the steps: as §1
Sequence of Histone deacetylase 4 (P56524 whole entry): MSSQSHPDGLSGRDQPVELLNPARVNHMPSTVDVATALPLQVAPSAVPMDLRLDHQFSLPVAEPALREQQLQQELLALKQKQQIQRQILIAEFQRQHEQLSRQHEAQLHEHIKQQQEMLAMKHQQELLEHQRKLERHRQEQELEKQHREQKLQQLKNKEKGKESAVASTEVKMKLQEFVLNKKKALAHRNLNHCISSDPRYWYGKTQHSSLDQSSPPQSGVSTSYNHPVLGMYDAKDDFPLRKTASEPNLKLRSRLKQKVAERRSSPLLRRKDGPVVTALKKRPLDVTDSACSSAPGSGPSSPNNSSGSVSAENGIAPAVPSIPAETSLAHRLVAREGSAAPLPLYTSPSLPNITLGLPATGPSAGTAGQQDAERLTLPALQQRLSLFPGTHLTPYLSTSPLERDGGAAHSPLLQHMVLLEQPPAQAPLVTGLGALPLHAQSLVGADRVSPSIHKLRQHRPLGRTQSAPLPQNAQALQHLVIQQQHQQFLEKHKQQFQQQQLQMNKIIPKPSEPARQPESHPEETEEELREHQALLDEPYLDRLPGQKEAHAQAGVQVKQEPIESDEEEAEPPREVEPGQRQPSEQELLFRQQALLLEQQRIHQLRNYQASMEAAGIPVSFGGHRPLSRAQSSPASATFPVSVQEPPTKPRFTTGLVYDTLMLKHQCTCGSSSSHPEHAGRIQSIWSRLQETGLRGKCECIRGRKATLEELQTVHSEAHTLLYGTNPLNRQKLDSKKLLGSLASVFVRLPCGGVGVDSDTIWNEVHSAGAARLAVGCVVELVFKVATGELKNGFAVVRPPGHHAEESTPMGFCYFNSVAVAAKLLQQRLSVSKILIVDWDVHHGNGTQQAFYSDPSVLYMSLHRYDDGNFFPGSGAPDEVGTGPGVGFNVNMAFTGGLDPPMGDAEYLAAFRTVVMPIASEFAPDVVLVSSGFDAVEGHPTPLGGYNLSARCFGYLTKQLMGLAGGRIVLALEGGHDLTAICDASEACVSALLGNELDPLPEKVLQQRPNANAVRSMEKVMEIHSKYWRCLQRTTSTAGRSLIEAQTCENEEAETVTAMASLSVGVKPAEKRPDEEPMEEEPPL
In data set [4] the target is T1, NAD-dependent protein deacylase sirtuin-6. Put plainly: Inhibition of SIRT6 in human BxPC3 cells assessed as increase in […] expression measured after 48 hrs by Western blot analysis. It is filed as cell-based. Conditions: BXPC-3. An outline of the steps: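 BxPC-3 cells were exposed to 0.78, 1.56, 3.13, 6.25, 12.5 and 25 μM compound for 48 h. Histone H3K9ac and H3K18ac levels were then assessed by western blot, with β-actin as the loading control. Acetylation increase is read as cellular SIRT6 deacetylase inhibition.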
For orientation: Immunoblotting shows a protein as a band on a membrane.

For a further data set, the target named is T3, Histone deacetylase 7 (Homo sapiens, UniProt Q8WUI4).
T3 sequence (Q8WUI4 whole entry): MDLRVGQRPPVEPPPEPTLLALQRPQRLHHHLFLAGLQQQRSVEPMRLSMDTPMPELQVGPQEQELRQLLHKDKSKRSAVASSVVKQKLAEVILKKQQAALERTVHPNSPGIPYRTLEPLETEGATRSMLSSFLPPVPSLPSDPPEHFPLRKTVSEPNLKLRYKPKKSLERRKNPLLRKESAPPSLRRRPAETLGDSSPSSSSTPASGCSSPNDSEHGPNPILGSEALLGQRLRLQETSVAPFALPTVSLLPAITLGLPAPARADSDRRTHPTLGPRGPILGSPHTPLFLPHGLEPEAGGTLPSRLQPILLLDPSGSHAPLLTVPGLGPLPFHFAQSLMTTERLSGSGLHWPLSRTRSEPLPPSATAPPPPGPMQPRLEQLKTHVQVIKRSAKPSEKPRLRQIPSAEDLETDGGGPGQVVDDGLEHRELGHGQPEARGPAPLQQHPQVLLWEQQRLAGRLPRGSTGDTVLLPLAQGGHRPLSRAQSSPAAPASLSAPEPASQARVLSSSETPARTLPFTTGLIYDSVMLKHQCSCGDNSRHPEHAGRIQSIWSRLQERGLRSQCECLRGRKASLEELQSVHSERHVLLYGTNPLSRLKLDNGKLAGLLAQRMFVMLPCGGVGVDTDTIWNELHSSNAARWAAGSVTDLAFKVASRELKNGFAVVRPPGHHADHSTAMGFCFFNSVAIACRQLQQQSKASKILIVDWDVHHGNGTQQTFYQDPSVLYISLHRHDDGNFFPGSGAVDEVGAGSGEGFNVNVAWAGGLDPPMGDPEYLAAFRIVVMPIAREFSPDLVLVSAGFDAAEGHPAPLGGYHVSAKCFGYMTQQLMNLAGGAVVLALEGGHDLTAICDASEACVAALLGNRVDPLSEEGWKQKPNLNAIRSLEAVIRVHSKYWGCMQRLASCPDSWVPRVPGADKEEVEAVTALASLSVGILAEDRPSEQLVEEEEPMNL
Put plainly: Inhibition of HDAC7 (unknown origin). An outline of the steps:
as §1

Structures are written as SMILES.

Sequence of Histone deacetylase 2 (Q92769 whole entry): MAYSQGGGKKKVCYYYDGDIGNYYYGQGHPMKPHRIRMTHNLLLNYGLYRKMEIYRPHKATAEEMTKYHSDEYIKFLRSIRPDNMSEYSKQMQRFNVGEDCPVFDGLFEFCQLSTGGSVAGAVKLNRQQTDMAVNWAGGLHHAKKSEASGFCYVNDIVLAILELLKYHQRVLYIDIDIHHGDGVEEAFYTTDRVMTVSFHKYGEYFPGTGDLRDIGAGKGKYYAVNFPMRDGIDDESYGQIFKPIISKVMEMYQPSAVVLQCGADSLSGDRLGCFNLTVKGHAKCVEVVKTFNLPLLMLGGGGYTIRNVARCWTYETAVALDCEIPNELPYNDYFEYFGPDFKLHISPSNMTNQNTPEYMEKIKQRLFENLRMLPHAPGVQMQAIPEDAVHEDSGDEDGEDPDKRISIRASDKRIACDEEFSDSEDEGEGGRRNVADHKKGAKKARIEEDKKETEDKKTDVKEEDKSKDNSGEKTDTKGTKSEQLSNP

Regarding `CN1CCN(c2ccc([N+](=O)[O-])c(N)c2)CC1`, the IC50 (on Histone deacetylase 2; in data set [2]; against Histone deacetylase 4; on Histone deacetylase 7) was above 200 µM in each case. Further, the Activity entry in the data set on BXPC-3 is “Dose-dependent effect”; in data set [3], “Non-Toxic”. Besides, binding in data set [1] was characterised by a dissociation constant (Kd) of 10 µM. Moreover, in data set [4], the inhibition entry is “Dose-dependent effect”.
